Results taken from ChEMBL document CHEMBL4270526, “A novel NAE/UAE dual inhibitor LP0040 blocks neddylation and ubiquitination leading to growth inhibition and apoptosis of cancer cells” (Eur J Med Chem, 2018).
Activity calls are given as the source filed them. The calls are words filed in the database; no cut-off is given here.

Assays:
BXPC-3 = test: Antiproliferative activity against human BxPC3 cells after 48 hrs by CCK8 assay; type: functional, cell-based; details: BXPC-3, 48 h
Outline: (§1)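 Cells seeded at 6 × 10^3 cells/well and left 12 h at 37 °C, 5% CO2. Medium then replaced with serial compound dilutions, bortezomib as positive control. After 48 h, CCK-8 added for 4 h and absorbance read at 450 nm. Three repeats; IC50 from normalized nonlinear regression of inhibition curves.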

AGS = test: Antiproliferative activity against human AGS cells after 48 hrs by CCK8 assay; type: functional, cell-based; outline: as §1
K562 = test: Antiproliferative activity against human K562 cells after 48 hrs by CCK8 assay; type: functional, cell-based; details: K562, 48 h; outline: as §1
A549 = test: Antiproliferative activity against human A549 cells after 48 hrs by CCK8 assay; type: functional, cell-based; details: A549, 48 h; outline: as §1
HCT-116 = test: Antiproliferative activity against human HCT116 cells after 48 hrs by CCK8 assay; type: functional, cell-based; details: HCT-116, 48 h; outline: as §1
SK-OV-3 = test: Antiproliferative activity against human SKOV3 cells after 48 hrs by CCK8 assay; type: functional, cell-based; details: SK-OV-3, 48 h; outline: as §1
[1] = Antiproliferative activity against human LO2 cells after 48 hrs by CCK8 assay; type: cell-based, L02; details: read-out: LC50
[2] = Antiproliferative activity against HUVEC after 48 hrs by CCK8 assay; type: cell-based; details: human, read-out: LC50
[3] = Antiproliferative activity against HEK293T cells after 48 hrs by CCK8 assay; type: cell-based, HEK-293T; details: human, read-out: LC50
[4] = Hemolytic activity against rabbit erythrocytes assessed as hemolysis at 100 uM measured after 1 hr; type: ADME, cell-based, Oryctolagus cuniculus, Erythrocyte; details: read-out: Activity
Outline: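 Rabbit erythrocytes pelleted at 3000 rpm for 10 min, washed twice and resuspended in PBS. Mixed 1:1 with 200 μM compound solution in PBS, 1 h at 37 °C. PBS served as 0% and 1% Triton X-100 as 100% hemolysis. After centrifugation, supernatant hemoglobin read at 540 nm; % hemolysis calculated relative to the Triton and PBS controls.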

[5] = target: T1, NEDD8 activating enzyme (Homo sapiens) (UniProt Q8TBC4+Q13564); test: Inhibition of NAE-mediated CRL neddylation in human AGS cells assessed as increase in CDT1 level after 24 hrs by Western blot analysis; type: cell-based
Outline: (§2)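 AGS cells given 2, 4, 6, 8 or 10 μM compound or 0.1% DMSO for 24 h, washed in ice-cold PBS and lysed in RIPA on ice. Equal protein loads run by SDS-PAGE: non-reducing for NEDD8/SUMO/Ub conjugates, reducing for p27, NRF2, CDT1 and cleaved caspase-3. Blotted to PVDF with primary antibody overnight at 4 °C and HRP secondary, ECL detection, densitometry. Three repeats.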

[6] = target: T1, NEDD8 activating enzyme (Homo sapiens); test: Inhibition of NAE-mediated CRL neddylation in human AGS cells assessed as increase in p27 level after 24 hrs by Western blot analysis; type: cell-based; outline: as §2
[7] = target: T1, NEDD8 activating enzyme (Homo sapiens); test: Inhibition of NAE-mediated CRL neddylation in human AGS cells assessed as increase in NRF2 level after 24 hrs by Western blot analysis; type: cell-based; outline: as §2
[8] = target: T1, NEDD8 activating enzyme (Homo sapiens); test: Inhibition of NAE in human AGS cells assessed as reduction in Ubc12-NEDD8 conjugation level at 10 to 90 uM after 24 hrs by Western blot analysis; type: cell-based
[9] = target: T1, NEDD8 activating enzyme (Homo sapiens); test: Inhibition of NAE in human AGS cells assessed as reduction in Cullins-NEDD8 conjugation level at 10 to 90 uM after 24 hrs by Western blot analysis; type: cell-based
[10] = target: T1, NEDD8 activating enzyme (Homo sapiens); test: Inhibition of NAE in human AGS cells assessed as reduction in Uba3-NEDD8 conjugation level at 10 to 90 uM after 24 hrs by Western blot analysis; type: cell-based

O=c1cc(C#CC2(O)CCCCC2)c2ccc(N3CCC(NCCc4ccccc4)CC3)cc2o1
IC50 (BXPC-3): 2.01 µM | IC50 (AGS): 1.71 µM | IC50 (K562): 2.63 µM | IC50 (A549): 2.48 µM | IC50 (HCT-116): 2.79 µM | IC50 (SK-OV-3): 4.35 µM

NS(=O)(=O)OC[C@@H]1C[C@@H](n2ccc3c(N[C@@H]4CCc5ccccc54)ncnc32)C[C@@H]1O
CC50 at 48 h [1]: 9.01 µM | CC50 at 48 h [2]: 4.79 µM | CC50 at 48 h [3]: 6.17 µM | hemolysis at 1 h, 100 µM [4]: 5.8%

Clc1ccc(CCNC2CCN(Cc3ccccc3)CC2)c(Cl)c1
IC50 (BXPC-3): 12.4 µM | IC50 (AGS): 9.92 µM | IC50 (K562): 5.51 µM | IC50 (A549): 5.55 µM | IC50 (HCT-116): 10.6 µM | IC50 (SK-OV-3): 9.26 µM

Cc1ccc(-c2cc(=O)oc3cc(N4CCC(NCCc5ccccc5)CC4)ccc23)cc1C
IC50 (BXPC-3): 8.44 µM | IC50 (AGS): 1.89 µM | IC50 (K562): 3.26 µM | IC50 (A549): 3.77 µM | IC50 (HCT-116): 5.82 µM | IC50 (SK-OV-3): 6.42 µM

CC(C)C[C@H](NC(=O)[C@H](Cc1ccccc1)NC(=O)c1cnccn1)B(O)O [BORTEZOMIB]
CC50 at 48 h [1]: 0.398 µM | CC50 at 48 h [2]: 0.018 µM | CC50 at 48 h [3]: 0.016 µM

O=c1cc(C#Cc2cccnc2)c2ccc(N3CCC(NCCc4ccccc4)CC3)cc2o1
IC50 (BXPC-3): 4.33 µM | IC50 (AGS): 1.66 µM | IC50 (K562): 3.3 µM | hemolysis at 1 h, 100 µM [4]: < 10% | IC50 (A549): 3.35 µM | IC50 (HCT-116): 2.69 µM | IC50 (SK-OV-3): 7.7 µM

O=c1cc(-c2c[nH]nn2)c2ccc(N3CCC(NCCc4ccccc4)CC3)cc2o1
IC50 (BXPC-3): > 30 µM | IC50 (AGS): > 30 µM | IC50 (K562): > 30 µM | IC50 (A549): > 30 µM | IC50 (HCT-116): > 30 µM | IC50 (SK-OV-3): > 30 µM

O=c1cc(C#CC2CCCCC2)c2ccc(N3CCC(NCCc4ccccc4)CC3)cc2o1
IC50 (BXPC-3): 4.08 µM | IC50 (AGS): 1.13 µM | IC50 (K562): 1.17 µM | IC50 (A549): 2.99 µM | IC50 (HCT-116): 2.81 µM | IC50 (SK-OV-3): 4.17 µM

O=c1cc(-c2cnc(O)nc2O)c2ccc(N3CCC(NCCc4ccccc4)CC3)cc2o1
inhibition [5]: inactive | inhibition [6]: inactive | IC50 (BXPC-3): > 30 µM | IC50 (AGS): > 30 µM | IC50 (K562): > 30 µM | inhibition [7]: inactive | inhibition [8]: inactive | IC50 (A549): > 30 µM | IC50 (HCT-116): > 30 µM | IC50 (SK-OV-3): > 30 µM | inhibition [9]: inactive | inhibition [10]: inactive

O=c1cc(C#Cc2cccc(Cl)c2)c2ccc(N3CCC(NCCc4ccccc4)CC3)cc2o1
IC50 (BXPC-3): 1.33 µM | IC50 (AGS): 1.42 µM | IC50 (K562): 1.32 µM | hemolysis at 1 h, 100 µM [4]: < 10% | IC50 (A549): 3.1 µM | IC50 (HCT-116): 4.27 µM | IC50 (SK-OV-3): 7.5 µM

Cc1cc(-c2cc(=O)oc3cc(N4CCC(NCCc5ccccc5)CC4)ccc23)ccc1C(F)(F)F
IC50 (BXPC-3): 7.67 µM | IC50 (AGS): 1.39 µM | IC50 (K562): 3.29 µM | IC50 (A549): 3.09 µM | IC50 (HCT-116): 6 µM | IC50 (SK-OV-3): 5.94 µM

O=c1cc(-c2ccc(Oc3ccccc3)cc2)c2ccc(N3CCC(NCCc4ccccc4)CC3)cc2o1
IC50 (BXPC-3): 2.82 µM | IC50 (AGS): 1.26 µM | IC50 (K562): 1.53 µM | IC50 (A549): 3.83 µM | IC50 (HCT-116): 6.11 µM | IC50 (SK-OV-3): 3.22 µM
